Experimental findings from publication PMC11097374 (ACS Omega, 2024) are described below.

In general, IC50 refers to the concentration that inhibits the measured activity by half.

For data set [1], the system named is MDA-MB 231 cells. Description: MTT assay against human breast cancer cell line MDA-MB 231. In kind it is cell-based. Conditions: for IC50: Homo sapiens, MDA-MB-231, 72 h, read-out: MDA-MB 231 IC50; for MDA-MB 231 SI (selectivity index): over Wi-38 normal cells. Put shortly: (§1)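 Cytotoxicity by MTT, run side by side on MCF-7 and MDA-MB231 breast cancer cells and Wi-38 normal human fibroblasts, with doxorubicin as reference. IC50 was determined for each line, and IC100 also on Wi-38. Selectivity indices express selectivity toward each breast cancer line over the normal Wi-38 cells.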
(In general: Tetrazolium dyes change colour on reduction, which living cells bring about.)

For data set [2], the system named is MCF-7 cells. Nature of the data set: MTT assay against human breast cancer cell line MCF-7. In kind it is cell-based. The settings on record: for IC50: Homo sapiens, MCF7, 72 h, read-out: MCF-7 IC50; for MCF-7 SI (selectivity index): over Wi-38 normal cells; for cytotoxicity compared to doxorubicin: MTT, cell line not given, fits MCF-7 IC50 values; for fold reduction of potency and selectivity relative to 18: MCF-7, bromo replaced by chloro or nitro. Put shortly: as §1

The test system of data set [3] is Wi-38 normal human lung fibroblast cells. Description: MTT assay against normal human cell line. In kind it is cell-based. The settings on record: for IC50: Homo sapiens, WI-38, 72 h, read-out: Wi-38 IC50; for Wi-38 IC100: MTT, 72 h, SI calls it EC100, dose at 100% cell viability, mean ± SEM. Put shortly: as §1
In data set [4] the test system is calf thymus DNA (ctDNA). Nature of the data set: DNA damage by terbium. The class given is biochemical. The settings on record: 24 h incubation, Tb fluorescence 545 nm.

Take `CC(=O)Nc1c(N)nc(S)[nH]c1=O` [Compound 3, N-(4-amino-2-mercapto-6-oxo-1,6-dihydropyrimidin-5-yl)acetamide]: in data set [1], the 50% inhibitory concentration (IC50) came out at 1440 ± 255 nM and the “MDA-MB 231 SI (selectivity index)” value was found to be 0.930. In addition, in data set [2], the IC50 worked out at 832 ± 48 nM and the “MCF-7 SI (selectivity index)” value came out at 1.615. For the same compound, in data set [3], the IC50 was 1340 ± 72 nM and the “Wi-38 IC100” value was 0.103 ± 0.045 µM.

For the compound `CCOC(=O)CSc1nc(N)c(NC(C)=O)c(=O)[nH]1` [Compound 4, Ethyl 2-((5-Acetamido-4-amino-6-Oxo-1,6-dihydropyrimidin-2-yl)thio)acetate], in data set [1], the IC50 was 840 ± 50 nM and the “MDA-MB 231 SI (selectivity index)” value was determined as 1.014. In data set [2], the IC50 came to 266 ± 15 nM and the “MCF-7 SI (selectivity index)” value was found to be 3.203. Also, in data set [3], the IC50 amounted to 852 ± 11 nM and the “Wi-38 IC100” value stood at 0.352 ± 0.012 µM.

Turning to `CC(=O)Nc1c(N)nc(SCC(=O)N/N=C/c2ccc(Cl)cc2)[nH]c1=O` [Compound 6, (E)-N-(4-amino-2-((2-(2-(4-chlorobenzylidene)hydrazinyl)-2-oxoethyl)thio)-6-oxo-1,6-dihydropyrimidin-5-yl)acetamide], in data set [1], the half-inhibitory concentration (IC50) turned out to be 681 ± 29 nM and the “MDA-MB 231 SI (selectivity index)” value turned out to be 1.016. In addition, in data set [2], the IC50 came out at 445 ± 15 nM and the “MCF-7 SI (selectivity index)” value is on record as 1.555. Further, in data set [3], the half-maximal inhibitory concentration (IC50) came to 692 ± 64 nM and the “Wi-38 IC100” value was found to be 0.037 ± 0.007 µM.

Consider `CC(=O)Nc1c(N)nc(SCC(=O)N/N=C/c2ccc(Br)cc2)[nH]c1=O` [Compound 7, (E)-N-(4-amino-2-((2-(2-(4-bromobenzylidene)hydrazinyl)-2-oxoethyl)thio)-6-oxo-1,6-dihydropyrimidin-5-yl)acetamide], for which, in data set [1], the IC50 stood at 616 ± 20 nM and the “MDA-MB 231 SI (selectivity index)” value came out at 0.662. For the same compound, in data set [2], the IC50 is 167 ± 40 nM and the “cytotoxicity compared to doxorubicin” value is reported as “surpassed doxorubicin”. Besides, in data set [3], the IC50 turned out to be 408 ± 81 nM and the “Wi-38 IC100” value came to 0.232 ± 0.003 µM.

In the case of `CC(=O)Nc1c(N)nc(SCC(=O)N/N=C/c2ccc([N+](=O)[O-])cc2)[nH]c1=O` [Compound 8, (E)-N-(4-amino-2-((2-(2-(4-nitrobenzylidene)hydrazinyl)-2-oxoethyl)thio)-6-oxo-1,6-dihydropyrimidin-5-yl)acetamide], in data set [4], the “LOD (minimum concentration inducing detectable DNA damage)” value came to 30.03 nM and the LOQ is given as 100.12 nM. Moreover, in data set [1], the IC50 was 583 ± 20 nM and the “MDA-MB 231 SI (selectivity index)” value was determined as 1.222. In data set [2], the IC50 was 146 ± 11 nM, the “cytotoxicity compared to doxorubicin” value is “surpassed doxorubicin” and the “MCF-7 SI (selectivity index)” value is listed as 4.883. In data set [3], the IC50 amounted to 713 ± 44 nM and the “Wi-38 IC100” value was 0.491 ± 0.084 µM.

For `COc1ccc(/C=N/NC(=O)CSc2nc(N)c(NC(C)=O)c(=O)[nH]2)cc1` [Compound 9, (E)-N-(4-amino-2-((2-(2-(4-methoxybenzylidene)hydrazinyl)-2-oxoethyl)thio)-6-oxo-1,6-dihydropyrimidin-5-yl)acetamide], in data set [1], the IC50 came to 683 ± 1 nM and the “MDA-MB 231 SI (selectivity index)” value is recorded as 1.531. Also, in data set [2], the half-inhibitory concentration (IC50) turned out to be 217 ± 16 nM and the “MCF-7 SI (selectivity index)” value is reported as 4.820. Further, in data set [3], the IC50 stood at 1050 ± 25 nM and the “Wi-38 IC100” value was determined as 0.424 ± 0.020 µM.

As to `CC(=O)Nc1c(N)nc(SCC(=O)N/N=C/c2ccccc2O)[nH]c1=O` [Compound 10, (E)-N-(4-amino-2-((2-(2-(2-hydroxybenzylidene)hydrazinyl)-2-oxoethyl)thio)-6-oxo-1,6-dihydropyrimidin-5-yl)acetamide], in data set [1], the IC50 was 590 ± 49 nM and the “MDA-MB 231 SI (selectivity index)” value is on record as 0.849. In data set [2], the IC50 stood at 102 ± 1 nM, the “cytotoxicity compared to doxorubicin” value is “surpassed doxorubicin” and the “MCF-7 SI (selectivity index)” value was 4.911. For the same compound, in data set [3], the 50% inhibitory concentration (IC50) worked out at 501 ± 49 nM and the “Wi-38 IC100” value came to 0.241 ± 0.037 µM.

On to `Cc1cc(=O)n2c(C)n[nH]c2n1` [Compound 14, 3,7-Dimethyl-1,2,4-triazolo[4,3-a]pyrimidin-5(1H)-one], for which, in data set [1], the IC50 stood at 1260 ± 52 nM and the “MDA-MB 231 SI (selectivity index)” value is 1.200. Besides, in data set [2], the IC50 worked out at 292 ± 10 nM and the “MCF-7 SI (selectivity index)” value amounted to 5.157. Besides, in data set [3], the IC50 came to 1510 ± 41 nM and the “Wi-38 IC100” value worked out at 0.206 ± 0.014 µM.

Regarding `COC(=O)Cn1nc(C)n2c(=O)cc(C)nc12` [Compound 15, Methyl 2-(3,7-dimethyl-5-oxo-1,2,4-triazolo[4,3-a]pyrimidin-1(5H)-yl)acetate], in data set [1], the half-maximal inhibitory concentration (IC50) stood at 1280 ± 56 nM and the “MDA-MB 231 SI (selectivity index)” value was 0.912. In data set [2], the IC50 was determined as 617 ± 29 nM and the “MCF-7 SI (selectivity index)” value came out at 1.894. In data set [3], the IC50 is 1170 ± 22 nM and the “Wi-38 IC100” value came to 0.237 ± 0.017 µM.

Regarding `Cc1cc(=O)n2c(C)nn(CC(=O)NN)c2n1` [Compound 16, 2-(3,7-Dimethyl-5-oxo-1,2,4-triazolo[4,3-a]pyrimidin-1(5H)-yl)acetohydrazide], in data set [1], the IC50 was 1128 ± 2 nM and the “MDA-MB 231 SI (selectivity index)” value is 0.867. For the same compound, in data set [2], the 50% inhibitory concentration (IC50) was 544 ± 8 nM and the “MCF-7 SI (selectivity index)” value is listed as 1.797. Moreover, in data set [3], the IC50 stood at 978 ± 13 nM and the “Wi-38 IC100” value amounted to 0.115 ± 0.033 µM.

As for `Cc1cc(=O)n2c(C)nn(CC(=O)N/N=C/c3ccc(Cl)cc3)c2n1` [Compound 17, (E)-N′-(4-chlorobenzylidene)-2-(3,7-dimethyl-5-oxo-1,2,4-triazolo[4,3-a]pyrimidin-1(5H)-yl)acetohydrazide], in data set [1], the concentration for half-maximal inhibition (IC50) was 632 ± 29 nM and the “MDA-MB 231 SI (selectivity index)” value amounted to 0.938. In addition, in data set [2], the 50% inhibitory concentration (IC50) was determined as 403 ± 62 nM; the “fold reduction of potency and selectivity relative to 18” value came to 5 fold; the “MCF-7 SI (selectivity index)” value was determined as 1.471. Besides, in data set [3], the IC50 was determined as 593 ± 24 nM and the “Wi-38 IC100” value is 0.124 ± 0.034 µM.

Consider `Cc1cc(=O)n2c(C)nn(CC(=O)N/N=C/c3ccc(Br)cc3)c2n1` [Compound 18, (E)-N′-(4-bromobenzylidene)-2-(3,7-dimethyl-5-oxo-1,2,4-triazolo[4,3-a]pyrimidin-1(5H)-yl)acetohydrazide], for which, in data set [1], the concentration for half-maximal inhibition (IC50) came out at 559 ± 29 nM and the “MDA-MB 231 SI (selectivity index)” value is on record as 1.060. Also, in data set [2], the IC50 was determined as 42 ± 9 nM, the “cytotoxicity compared to doxorubicin” value is “surpassed doxorubicin” and the “MCF-7 SI (selectivity index)” value came out at 14.119. Moreover, in data set [3], the IC50 was determined as 593 ± 5 nM and the “Wi-38 IC100” value turned out to be 0.111 ± 0.005 µM.

As for `Cc1cc(=O)n2c(C)nn(CC(=O)N/N=C/c3ccc([N+](=O)[O-])cc3)c2n1` [Compound 19, (E)-N′-(4-nitrobenzylidene)-2-(3,7-dimethyl-5-oxo-1,2,4-triazolo[4,3-a]pyrimidin-1(5H)-yl)acetohydrazide], in data set [1], the IC50 stood at 820 ± 90 nM and the “MDA-MB 231 SI (selectivity index)” value was determined as 0.746. Moreover, in data set [2], the IC50 stood at 201 ± 39 nM; the “fold reduction of potency and selectivity relative to 18” value turned out to be 10 fold; the “MCF-7 SI (selectivity index)” value is 3.044. In data set [3], the IC50 came out at 612 ± 34 nM and the “Wi-38 IC100” value was 0.329 ± 0.031 µM.

Regarding `COc1ccc(/C=N/NC(=O)Cn2nc(C)n3c(=O)cc(C)nc23)cc1` [Compound 20, (E)-N′-(4-methoxybenzylidene)-2-(3,7-dimethyl-5-oxo-1,2,4-triazolo[4,3-a]pyrimidin-1(5H)-yl)acetohydrazide], the 50% inhibitory concentration (IC50) is 856 ± 19 nM in data set [1], 334 ± 20 nM in data set [2] and 723 ± 20 nM in data set [3]. In data set [1], the “MDA-MB 231 SI (selectivity index)” value stood at 0.844. The “Wi-38 IC100” value in data set [3] was 0.280 ± 0.037 µM.

Consider `Cc1cc(=O)n2c(C)nn(CC(=O)N/N=C/c3ccccc3O)c2n1` [Compound 21, (E)-N′-(2-hydroxybenzylidene)-2-(3,7-dimethyl-5-oxo-1,2,4-triazolo[4,3-a]pyrimidin-1(5H)-yl)acetohydrazide], for which, in data set [1], the half-inhibitory concentration (IC50) stood at 697 ± 24 nM and the “MDA-MB 231 SI (selectivity index)” value is listed as 0.743. In data set [2], the IC50 amounted to 52 ± 10 nM, the “cytotoxicity compared to doxorubicin” value was “surpassed doxorubicin” and the “MCF-7 SI (selectivity index)” value is given as 9.961. Besides, in data set [3], the IC50 worked out at 518 ± 8 nM and the “Wi-38 IC100” value turned out to be 0.269 ± 0.026 µM.

Consider `COc1cccc2c1C(=O)c1c(O)c3c(c(O)c1C2=O)C[C@@](O)(C(=O)CO)C[C@@H]3O[C@H]1C[C@H](N)[C@H](O)[C@H](C)O1` [DOX., doxorubicin, reference compound], for which, in data set [4], the “LOD (minimum concentration inducing detectable DNA damage)” value is given as 0.76 nM and the LOQ turned out to be 2.56 nM. Also, in data set [1], the IC50 was found to be 487 ± 18 nM and the “MDA-MB 231 SI (selectivity index)” value is reported as 0.661. In addition, in data set [2], the IC50 turned out to be 198 ± 11 nM and the “MCF-7 SI (selectivity index)” value was 1.626. Besides, in data set [3], the IC50 came to 322 ± 25 nM and the “Wi-38 IC100” value was determined as 0.119 ± 0.005 µM.
